Data set [1] concerns the target Epidermal growth factor receptor (Homo sapiens, UniProt P00533, T790M). As to the kind of experiment: Inhibition of EGFR T790M mutant (unknown origin) assessed as [33P] incorporation in substrate by TopCount microplate scintillation counting analysis. Type of data set: protein assay.
The target of data set [2] is Phosphatidylinositol 4,5-bisphosphate 3-kinase catalytic subunit beta isoform (Homo sapiens, UniProt P42338). As to the kind of experiment: Inhibition of PI3K beta (unknown origin) assessed as [33P] incorporation in substrate by TopCount microplate scintillation counting analysis.
A further data set concerns HeLa. As to the kind of experiment: Induction of apoptosis in human HeLa cells assessed as reduction in XIAP protein expression at 1 uM after 24 to 48 hrs by western blot analysis. Type of data set: functional, cell-based. The method in brief: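 HeLa cells given 1.0 μM compound, DMSO, or paclitaxel 100 nM for 24 and 48 h. Lysates made in SDS sample buffer, run on SDS-PAGE and transferred to PVDF. Blots probed for cleaved caspase-3, cleaved PARP, Bcl-2, Mcl-1 and XIAP, with actin as loading control, and detected by HRP-linked ECL.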
(A western blot detects proteins with antibodies after separation by electrophoresis.)

In data set [3] the target is Serine/threonine-protein kinase Nek2 (Homo sapiens, UniProt P51955). As to the kind of experiment: Inhibition of Nek2 (unknown origin).
The target in data set [4] is Voltage-gated inwardly rectifying potassium channel KCNH2 (Homo sapiens, UniProt Q12809). As to the kind of experiment: Displacement of [3H]astemizole from human ERG after 60 mins by competitive binding assay. In general terms: Displacement assays read how much labelled ligand stays bound in the presence of the test substance.
Data set [5] is described as follows: Solubility of the compound in phosphate buffered saline containing 1% DMSO at pH 7.4 after 2 hrs by HPLC analysis. Type of data set: physicochemical.
Another data set has as its target Aurora kinase A (Homo sapiens, UniProt O14965). As to the kind of experiment: Inhibition of aurora A (unknown origin) assessed as [33P] incorporation in substrate by TopCount microplate scintillation counting analysis.
A short description of data set [6]: Volume of distribution in Sprague-Dawley rat at 2 mg/kg, iv compound formulated with 5% DMSO, 10% cremophor and 85% water by LC-MS/MS analysis. It counts as ADME, organism-based. Details: dose 2 mg/kg, route intravenous. To be noted: in vivo. The essentials: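 Male Sprague–Dawley rats, n = 3. Blood drawn by preimplanted catheter over 24 h; plasma separated at 4 °C and deproteinated with acetonitrile. Drug measured by LC–MS/MS; parameters obtained by noncompartmental analysis.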

Data set [7] can be described thus: Growth inhibition of human HuH7 cells. Type of data set: functional. To be noted: Huh-7.
Data set [8] concerns the target Serine/threonine-protein kinase B-raf (Homo sapiens, UniProt P15056, V600E). As to the kind of experiment: Inhibition of B-Raf V600E mutant (unknown origin) assessed as [33P] incorporation in substrate by TopCount microplate scintillation counting analysis.
The target of data set [9] is Fibroblast growth factor receptor 1 (Homo sapiens, UniProt P11362). As to the kind of experiment: Inhibition of FGFR1 (unknown origin) assessed as [33P] incorporation in substrate by TopCount microplate scintillation counting analysis.
Data set [10] deals with Vascular endothelial growth factor receptor 2 (Homo sapiens, UniProt P35968). As to the kind of experiment: Inhibition of VEGFR2 (unknown origin) assessed as [33P] incorporation in substrate by TopCount microplate scintillation counting analysis.
Data set [11] deals with Serine/threonine-protein kinase B-raf (Homo sapiens, UniProt P15056). As to the kind of experiment: Inhibition of B-Raf (unknown origin) assessed as [33P] incorporation in substrate by TopCount microplate scintillation counting analysis.
Data set [12] deals with Serine/threonine-protein kinase Chk1 (Homo sapiens, UniProt O14757). As to the kind of experiment: Inhibition of CHK1 (unknown origin) assessed as [33P] incorporation in substrate by TopCount microplate scintillation counting analysis.
A short description of data set [13]: Growth inhibition of human WI38 cells. To be noted: WI-38 cells. Type of data set: cell-based.
The test system of another data set is MDA-MB-468. As to the kind of experiment: Induction of mitotic abnormalities in human MDA-MB-468 cells assessed as proportion of cells displaying multipolar spindles at 10 nM after 48 hrs by immunofluorescent staining based microscopy (reference value: […]). Type of data set: functional.
In data set [14] the target is Insulin-like growth factor 1 receptor (Homo sapiens, UniProt P08069). As to the kind of experiment: Inhibition of IGF-1R (unknown origin) assessed as [33P] incorporation in substrate by TopCount microplate scintillation counting analysis.
The next data set relates to Mus musculus. As to the kind of experiment: Toxicity in BALB/c nu/nu mouse xenografted with human MDA-MB-231 cells assessed as body weight loss at 150 mg/kg, po bid for 28 days. To be noted: in vivo, 672 h. Type of data set: organism-based. Details: dose 150 mg/kg, route oral. The method in brief:
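Female BALB/c nu/nu mice, 5–8 weeks old, implanted subcutaneously in the right flank with 1 × 10⁷ MDA-MB-231 cells in matrigel. Treatment began at about 100 mm³ tumor volume; 5 mice per group. Dosing for 28 days: IV 20 mg/kg once daily or PO 150 mg/kg twice daily, in 5% DMSO/10% Cremophor in H₂O; vehicle controls included. Body weight and tumor size (caliper) recorded every 2 days.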

A further data set has as its system COLO 205. As to the kind of experiment: Growth inhibition of human COLO205 cells. Type of data set: functional.
The target in data set [15] is T1, Kinetochore protein NDC80 homolog (Homo sapiens) (UniProt O14777).
T1 sequence (whole entry): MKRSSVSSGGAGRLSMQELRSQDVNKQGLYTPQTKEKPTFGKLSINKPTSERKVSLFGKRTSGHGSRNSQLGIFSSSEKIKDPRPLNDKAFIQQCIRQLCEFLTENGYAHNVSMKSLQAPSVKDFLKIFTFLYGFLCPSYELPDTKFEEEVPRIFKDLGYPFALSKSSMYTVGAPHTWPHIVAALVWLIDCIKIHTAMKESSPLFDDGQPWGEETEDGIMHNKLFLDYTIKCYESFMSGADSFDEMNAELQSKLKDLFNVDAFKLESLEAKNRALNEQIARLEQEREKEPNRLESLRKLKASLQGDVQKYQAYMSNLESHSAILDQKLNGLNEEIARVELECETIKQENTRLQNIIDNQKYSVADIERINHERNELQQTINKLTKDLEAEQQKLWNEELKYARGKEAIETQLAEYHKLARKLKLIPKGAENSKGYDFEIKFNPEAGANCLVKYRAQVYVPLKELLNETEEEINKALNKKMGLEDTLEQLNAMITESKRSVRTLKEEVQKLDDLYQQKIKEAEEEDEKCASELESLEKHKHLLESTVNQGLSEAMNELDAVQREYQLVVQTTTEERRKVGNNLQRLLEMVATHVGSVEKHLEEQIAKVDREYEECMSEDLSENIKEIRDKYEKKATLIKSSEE
As to the kind of experiment: Inhibition of Hec1/Nek2 interaction in human MDA-MB-468 cells assessed as induction of Nek2 degradation at 100 nM by western blot analysis in presence of 500 nM proteasome inhibition MG132. Type of data set: cell-based. The method in brief: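 MDA-MB-468 cells treated with compound at 100 nM, with or without MG132 at 500 nM. Lysates made in SDS sample buffer, run on SDS-PAGE and blotted to PVDF. Primary antibodies applied in 3% BSA-TBST, with HRP secondaries and enhanced chemiluminescence detection for Hec1 and Nek2.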

Data set [16] addresses Cyclin-dependent kinase 1/cyclin B1 (Homo sapiens, UniProt P06493). As to the kind of experiment: Inhibition of Cdk1/cyclin B (unknown origin) assessed as [33P] incorporation in substrate by TopCount microplate scintillation counting analysis. Type of data set: protein-complex assay.
Data set [17] can be described thus: Clearance in Sprague-Dawley rat at 2 mg/kg, iv compound formulated with 5% DMSO, 10% cremophor and 85% water by LC-MS/MS analysis. Type of data set: ADME, organism-based. Further details: dose 2 mg/kg, route intravenous. To be noted: in vivo.

Converted amounts (≈) assume the structure as drawn. The source made the active and inactive calls. No cut-off for these calls is given here. Bounds are passed on as bounds.

In general, IC50 refers to the concentration needed to halve the response being measured. One may read the solubility (kinetic) as the concentration staying in solution when a stock, usually in DMSO, is diluted into the medium. Usually Vd stands for the apparent volume that relates the amount in the body to the concentration in plasma or blood. One may read the GI50 as the concentration that inhibits growth by half. Low readings indicate greater sensitivity of the cells, high ones lower sensitivity of the cells. What is called clearance is the volume of plasma or blood freed of the substance per unit of time. Low values mean inefficient removal, high ones efficient removal.

Chain of Serine/threonine-protein kinase Nek2 (P51955 whole entry): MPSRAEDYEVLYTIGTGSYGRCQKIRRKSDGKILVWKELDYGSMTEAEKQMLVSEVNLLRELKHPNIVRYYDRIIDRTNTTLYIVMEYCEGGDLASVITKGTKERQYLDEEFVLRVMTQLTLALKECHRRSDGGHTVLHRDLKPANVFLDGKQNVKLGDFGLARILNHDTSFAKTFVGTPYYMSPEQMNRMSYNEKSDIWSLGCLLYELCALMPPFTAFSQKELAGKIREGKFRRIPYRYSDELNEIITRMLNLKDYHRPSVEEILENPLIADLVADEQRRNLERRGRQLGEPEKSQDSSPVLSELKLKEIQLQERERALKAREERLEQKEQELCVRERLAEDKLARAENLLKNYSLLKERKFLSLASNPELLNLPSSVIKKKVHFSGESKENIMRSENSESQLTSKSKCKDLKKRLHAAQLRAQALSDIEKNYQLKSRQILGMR
Chain of Voltage-gated inwardly rectifying potassium channel KCNH2 (Q12809 whole entry): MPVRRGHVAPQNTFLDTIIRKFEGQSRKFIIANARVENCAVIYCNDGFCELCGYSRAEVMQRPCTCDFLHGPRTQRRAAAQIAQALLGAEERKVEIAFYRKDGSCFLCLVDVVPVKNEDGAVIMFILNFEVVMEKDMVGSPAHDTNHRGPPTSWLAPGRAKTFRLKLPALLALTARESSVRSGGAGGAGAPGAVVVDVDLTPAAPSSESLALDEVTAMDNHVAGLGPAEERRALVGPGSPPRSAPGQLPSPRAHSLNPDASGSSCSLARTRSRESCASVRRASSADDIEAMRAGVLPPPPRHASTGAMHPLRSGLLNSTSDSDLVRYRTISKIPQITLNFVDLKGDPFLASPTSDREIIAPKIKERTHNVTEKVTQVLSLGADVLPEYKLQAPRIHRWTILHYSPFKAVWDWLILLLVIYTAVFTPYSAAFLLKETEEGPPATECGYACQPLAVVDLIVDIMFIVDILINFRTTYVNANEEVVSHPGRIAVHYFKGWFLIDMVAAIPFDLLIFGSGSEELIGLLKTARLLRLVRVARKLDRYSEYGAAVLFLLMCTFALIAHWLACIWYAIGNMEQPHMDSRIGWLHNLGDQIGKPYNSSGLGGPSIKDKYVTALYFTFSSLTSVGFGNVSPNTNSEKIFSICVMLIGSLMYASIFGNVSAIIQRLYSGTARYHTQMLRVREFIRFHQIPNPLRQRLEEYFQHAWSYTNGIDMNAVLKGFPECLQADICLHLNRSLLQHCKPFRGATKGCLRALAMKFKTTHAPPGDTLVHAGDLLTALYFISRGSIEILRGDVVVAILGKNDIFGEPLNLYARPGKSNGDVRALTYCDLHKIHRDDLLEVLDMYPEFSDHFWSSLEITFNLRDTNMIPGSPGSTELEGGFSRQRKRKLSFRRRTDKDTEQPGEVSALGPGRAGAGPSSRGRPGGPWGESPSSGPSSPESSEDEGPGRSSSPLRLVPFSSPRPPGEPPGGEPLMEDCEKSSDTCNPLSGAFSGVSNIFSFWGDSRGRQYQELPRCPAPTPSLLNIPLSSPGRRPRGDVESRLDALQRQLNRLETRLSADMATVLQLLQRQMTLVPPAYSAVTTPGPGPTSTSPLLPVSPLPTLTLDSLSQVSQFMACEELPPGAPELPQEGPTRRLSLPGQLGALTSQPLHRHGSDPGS
Chain of Serine/threonine-protein kinase B-raf (Homo sapiens, UniProt P15056) (P15056 whole entry): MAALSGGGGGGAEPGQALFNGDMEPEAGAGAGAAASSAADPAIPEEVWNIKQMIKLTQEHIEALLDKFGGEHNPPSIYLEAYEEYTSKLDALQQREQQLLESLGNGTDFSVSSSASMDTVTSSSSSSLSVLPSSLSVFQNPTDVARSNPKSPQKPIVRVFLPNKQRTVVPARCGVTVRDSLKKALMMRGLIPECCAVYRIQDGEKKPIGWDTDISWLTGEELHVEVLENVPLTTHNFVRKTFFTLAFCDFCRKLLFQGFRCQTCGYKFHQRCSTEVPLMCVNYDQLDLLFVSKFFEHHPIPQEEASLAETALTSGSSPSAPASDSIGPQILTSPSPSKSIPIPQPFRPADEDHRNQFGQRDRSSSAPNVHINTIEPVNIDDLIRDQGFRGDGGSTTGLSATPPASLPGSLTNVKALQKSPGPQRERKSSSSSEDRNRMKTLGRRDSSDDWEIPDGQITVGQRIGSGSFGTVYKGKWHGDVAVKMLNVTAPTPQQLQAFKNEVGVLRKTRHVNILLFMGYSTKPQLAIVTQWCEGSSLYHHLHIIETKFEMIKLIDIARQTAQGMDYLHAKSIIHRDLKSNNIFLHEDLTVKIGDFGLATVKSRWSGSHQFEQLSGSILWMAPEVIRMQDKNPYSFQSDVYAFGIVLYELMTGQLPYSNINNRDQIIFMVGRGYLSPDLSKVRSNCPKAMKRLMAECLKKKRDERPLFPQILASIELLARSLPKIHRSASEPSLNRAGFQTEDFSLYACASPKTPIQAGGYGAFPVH
Chain of Insulin-like growth factor 1 receptor (P08069 31-736 limits assumed): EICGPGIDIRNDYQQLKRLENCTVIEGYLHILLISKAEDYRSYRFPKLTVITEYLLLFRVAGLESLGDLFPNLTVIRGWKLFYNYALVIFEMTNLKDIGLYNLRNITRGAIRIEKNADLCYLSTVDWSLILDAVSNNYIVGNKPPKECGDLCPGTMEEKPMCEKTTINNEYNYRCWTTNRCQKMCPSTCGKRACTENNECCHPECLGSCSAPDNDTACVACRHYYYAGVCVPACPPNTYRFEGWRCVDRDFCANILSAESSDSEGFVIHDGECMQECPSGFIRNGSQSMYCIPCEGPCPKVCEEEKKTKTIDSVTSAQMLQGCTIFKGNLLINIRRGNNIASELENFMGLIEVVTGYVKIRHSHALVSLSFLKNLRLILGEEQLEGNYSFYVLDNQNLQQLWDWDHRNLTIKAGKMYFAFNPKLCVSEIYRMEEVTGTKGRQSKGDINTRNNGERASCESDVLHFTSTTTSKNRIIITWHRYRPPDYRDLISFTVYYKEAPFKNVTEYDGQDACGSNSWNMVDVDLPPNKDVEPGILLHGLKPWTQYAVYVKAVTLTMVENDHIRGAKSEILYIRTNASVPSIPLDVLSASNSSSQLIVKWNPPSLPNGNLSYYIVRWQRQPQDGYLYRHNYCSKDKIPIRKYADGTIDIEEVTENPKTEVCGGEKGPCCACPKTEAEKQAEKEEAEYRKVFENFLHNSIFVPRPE
Chain of Insulin-like growth factor 1 receptor (P08069 741-1367 limits assumed): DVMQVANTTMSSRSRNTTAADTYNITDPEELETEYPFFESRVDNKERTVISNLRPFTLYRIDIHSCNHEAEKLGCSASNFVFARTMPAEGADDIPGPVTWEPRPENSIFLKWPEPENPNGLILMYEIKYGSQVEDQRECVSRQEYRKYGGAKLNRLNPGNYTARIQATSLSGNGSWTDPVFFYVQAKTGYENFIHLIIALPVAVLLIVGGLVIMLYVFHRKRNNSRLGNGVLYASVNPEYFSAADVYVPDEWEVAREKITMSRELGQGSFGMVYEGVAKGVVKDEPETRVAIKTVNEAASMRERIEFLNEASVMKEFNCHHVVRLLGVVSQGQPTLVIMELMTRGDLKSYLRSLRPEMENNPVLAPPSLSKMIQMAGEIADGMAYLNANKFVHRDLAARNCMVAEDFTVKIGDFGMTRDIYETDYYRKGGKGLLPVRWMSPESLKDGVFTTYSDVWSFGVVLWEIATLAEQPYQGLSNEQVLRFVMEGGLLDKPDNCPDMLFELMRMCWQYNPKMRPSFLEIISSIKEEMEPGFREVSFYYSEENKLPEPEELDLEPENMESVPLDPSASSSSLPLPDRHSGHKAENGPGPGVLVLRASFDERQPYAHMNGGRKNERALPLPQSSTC
Chain of Serine/threonine-protein kinase Chk1 (O14757 whole entry): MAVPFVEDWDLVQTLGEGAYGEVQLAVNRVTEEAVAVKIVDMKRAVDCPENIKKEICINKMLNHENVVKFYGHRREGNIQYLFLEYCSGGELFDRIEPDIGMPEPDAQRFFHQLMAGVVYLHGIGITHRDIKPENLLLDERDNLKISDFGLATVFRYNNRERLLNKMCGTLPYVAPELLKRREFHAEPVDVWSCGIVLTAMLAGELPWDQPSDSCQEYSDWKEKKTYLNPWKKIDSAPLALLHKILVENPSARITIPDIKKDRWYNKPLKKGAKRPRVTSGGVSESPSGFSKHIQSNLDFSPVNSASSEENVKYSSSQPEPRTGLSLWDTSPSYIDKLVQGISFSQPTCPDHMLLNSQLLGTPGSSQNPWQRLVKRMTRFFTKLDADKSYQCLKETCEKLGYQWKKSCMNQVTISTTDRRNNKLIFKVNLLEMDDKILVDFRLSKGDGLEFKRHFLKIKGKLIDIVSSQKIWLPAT
Chain of Serine/threonine-protein kinase B-raf (Homo sapiens, UniProt P15056, V600E) (P15056 2-766 V600E limits assumed): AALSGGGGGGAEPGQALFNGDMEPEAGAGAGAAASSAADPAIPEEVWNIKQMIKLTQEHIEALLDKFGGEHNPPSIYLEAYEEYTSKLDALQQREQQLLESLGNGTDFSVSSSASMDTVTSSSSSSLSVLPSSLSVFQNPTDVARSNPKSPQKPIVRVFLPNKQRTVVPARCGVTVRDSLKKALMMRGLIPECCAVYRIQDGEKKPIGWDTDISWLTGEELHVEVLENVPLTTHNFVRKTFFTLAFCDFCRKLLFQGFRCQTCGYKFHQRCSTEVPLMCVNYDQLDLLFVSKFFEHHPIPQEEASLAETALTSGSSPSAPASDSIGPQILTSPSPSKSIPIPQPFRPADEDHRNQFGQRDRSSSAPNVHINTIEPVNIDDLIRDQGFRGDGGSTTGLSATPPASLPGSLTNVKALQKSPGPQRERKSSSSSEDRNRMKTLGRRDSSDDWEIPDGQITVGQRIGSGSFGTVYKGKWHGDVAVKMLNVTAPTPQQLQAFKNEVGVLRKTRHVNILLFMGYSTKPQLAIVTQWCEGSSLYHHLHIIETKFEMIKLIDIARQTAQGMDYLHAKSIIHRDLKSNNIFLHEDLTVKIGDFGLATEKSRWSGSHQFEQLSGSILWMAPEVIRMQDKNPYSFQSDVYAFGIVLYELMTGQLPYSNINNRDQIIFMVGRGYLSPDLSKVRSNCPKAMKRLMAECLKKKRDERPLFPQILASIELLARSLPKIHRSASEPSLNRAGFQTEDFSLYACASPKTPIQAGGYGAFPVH

For `COc1ccc(Oc2cc(C)c(-c3csc(NC(=O)c4ccnc(F)c4)n3)c(C)c2)cc1`, the IC50 (in data set [1]; in data set [2]; in data set [3]; in data set [4]; at Aurora kinase A; in data set [8]) was > 10 µM each time. The IC50 in data set [9], in data set [10], in [11], in data set [12], in data set [14] and in data set [16] was > 10 µM each time. Also, the inhibition result with HeLa was “Active”. Further, the kinetic solubility at 2 h in [5] was 0.19 µM (≈ 0.0854 µg/mL). This compound returned a Vd in data set [6] of 0.948 L/kg. In addition, the GI50 in [7] was 0.0796 µM; in data set [13], > 9 µM; in the data set on COLO 205, 0.0354 µM. For the same compound, the Activity is on record as 16.9% with MDA-MB-468 and < 5% in the data set on Mus musculus. In data set [15], the result was inactive. Besides, in data set [17], the clearance amounted to 1.22 mL/min/kg.

Values taken from ChEMBL document CHEMBL3259640 (J Med Chem, 2014).
